Measurements reported in ChEMBL document CHEMBL3108674, “6-Alkoxy-5-aryl-3-pyridinecarboxamides, a new series of bioavailable cannabinoid receptor type 1 (CB1) antagonists including peripherally selective compounds” (J Med Chem, 2013).
Active and inactive are the calls of the source. The calls are words filed in the database; no cut-off is given here.

How the values were obtained:
[1] = Ratio of drug level in brain to plasma in rat; format: ADME; conditions: brain and plasma, read-out: BPR
Cannabinoid receptor 1 [2] = target: T1, Cannabinoid receptor 1 (Homo sapiens, UniProt P21554); test: Displacement of [3H]CP55940 from human CB1 receptor expressed in CHOK1 cells after 1 hr by liquid scintillation counting analysis; format: cell-based, CHO-K1
T1 sequence (P21554 whole entry): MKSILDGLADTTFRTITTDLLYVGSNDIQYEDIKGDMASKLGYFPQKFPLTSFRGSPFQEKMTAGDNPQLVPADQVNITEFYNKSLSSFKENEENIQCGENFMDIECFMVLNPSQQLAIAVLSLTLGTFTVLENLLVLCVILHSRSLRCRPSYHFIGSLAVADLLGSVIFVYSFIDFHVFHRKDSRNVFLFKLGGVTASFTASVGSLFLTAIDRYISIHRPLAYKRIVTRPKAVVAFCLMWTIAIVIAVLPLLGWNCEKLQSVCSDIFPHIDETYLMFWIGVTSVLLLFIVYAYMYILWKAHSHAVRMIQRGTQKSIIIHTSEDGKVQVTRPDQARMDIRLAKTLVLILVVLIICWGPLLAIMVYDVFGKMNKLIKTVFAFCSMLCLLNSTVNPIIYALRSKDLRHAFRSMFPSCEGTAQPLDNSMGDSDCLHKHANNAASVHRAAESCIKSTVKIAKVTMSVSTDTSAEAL

Cannabinoid receptor 1 [3] = target: T1, Cannabinoid receptor 1; test: Antagonist activity at human CB1 receptor overexpressed in HEK cells assessed as [35S]GTPgamma binding after 1 hr by liquid scintillation counting analysis; format: functional, cell-based, HEK293
Cannabinoid receptor 2 = Cannabinoid receptor 2 (Homo sapiens, UniProt P34972); test: Displacement of [3H]CP55940 from human CB2 receptor expressed in CHOK1 cells after 1 hr by liquid scintillation counting analysis; format: cell-based, CHO-K1
Cannabinoid receptor 2, sequence (P34972 whole entry): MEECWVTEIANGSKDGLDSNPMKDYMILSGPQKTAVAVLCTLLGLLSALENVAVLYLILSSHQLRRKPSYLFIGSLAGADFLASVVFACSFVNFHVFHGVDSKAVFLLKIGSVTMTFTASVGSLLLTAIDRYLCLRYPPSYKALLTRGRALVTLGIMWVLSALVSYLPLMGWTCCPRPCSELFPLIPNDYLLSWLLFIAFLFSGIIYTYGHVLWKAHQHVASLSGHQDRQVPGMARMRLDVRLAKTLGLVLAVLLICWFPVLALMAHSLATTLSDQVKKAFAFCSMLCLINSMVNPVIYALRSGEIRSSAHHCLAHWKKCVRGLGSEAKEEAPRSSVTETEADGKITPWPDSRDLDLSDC
Method in brief: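 Membranes from butyrate-treated (5 mM, 24 h) CHO-K1 cells stably expressing human CB2, incubated with 0.3 nM [3H]CP55940 and increasing ligand concentrations, 60 min, 30 °C, pH 7.4 Tris buffer with 0.1% fatty acid-free BSA and 1% DMSO; nonspecific binding with 10 μM CP55940; filtration, scintillation counting; tested in triplicate.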

Liver microsome = test: Clearance in rat liver microsomes at 2 uM by LC-MS/MS analysis; format: ADME
Method in brief: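 Rat liver microsomes at 0.5 mg/mL were incubated with 2 μM compound (final) and an NADPH-regenerating system. Aliquots were taken at 1, 3, 6, 9, 15, 25, 35 and 45 min and quenched in acetonitrile containing internal standard. Depletion was measured by LC-MS/MS. Clmic = −slope × 1000 / protein concentration (mg/mL), not corrected for microsomal protein binding.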

[4] = Drug uptake in Sprague-Dawley rat brain at 30 mg/kg, po qd after 10 days by LC-MS/MS analysis; format: ADME, organism-based; design: dose 30 mg/kg, route oral; conditions: read-out: Drug uptake
[5] = Cmax in Sprague-Dawley rat plasma at 30 mg/kg, po qd after 10 days by LC-MS/MS analysis; format: ADME, organism-based; design: dose 30 mg/kg, route oral
Method in brief: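 Male Sprague-Dawley rats (n = 3 per compound) given 30 mg/kg/day as feed admix for 10 days; jugular vein catheter implanted 4 days before sampling; on day 10 switched to drug-free high fat chow, then serial K3EDTA blood samples over 24 h; plasma drug levels by LC-MS.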

[6] = Cmax in rat plasma at 9 mg/kg, po; format: ADME, organism-based; design: dose 9 mg/kg, route oral
[7] = Volume of distribution at steady state in rat at 3.3 mg/kg, iv; format: ADME, organism-based; design: dose 3.3 mg/kg, route intravenous; conditions: in vivo, read-out: Vdss
Rattus norvegicus [8] = species on record: Rattus norvegicus; test: Reduction in body weight gain in high fat diet-fed Sprague-Dawley rat at […]; format: functional, organism-based
Rattus norvegicus [9] = test: Reduction in body fat content in high fat diet-fed Sprague-Dawley rat at 30 mg/kg, po qd after 24 days; format: functional, organism-based; design: dose 30 mg/kg
Method in brief: (§1)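 Diet-induced obese Sprague-Dawley rats (high responders), single-housed, groups of n = 9 matched for body weight and MRS body fat; drug given as food admix for 24 days alongside pair-fed groups; body weight and food intake measured daily; body fat by MRS; plasma leptin by ELISA; mean ± SEM, ANOVA with Dunnett's test versus vehicle.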

[10] = Ratio of drug level in Sprague-Dawley rat brain to plasma at 30 mg/kg, po qd after 10 days by LC-MS/MS analysis; format: ADME, organism-based; design: dose 30 mg/kg, route oral; conditions: brain and plasma, read-out: BPR
[11] = Clearance in rat at 3.3 mg/kg, iv; format: ADME, organism-based; design: dose 3.3 mg/kg, route intravenous; conditions: in vivo
Substance-K receptor = target: T2, Substance-K receptor (Homo sapiens, UniProt P21452); test: Antagonist activity at human NK2 receptor
T2 sequence (P21452 whole entry): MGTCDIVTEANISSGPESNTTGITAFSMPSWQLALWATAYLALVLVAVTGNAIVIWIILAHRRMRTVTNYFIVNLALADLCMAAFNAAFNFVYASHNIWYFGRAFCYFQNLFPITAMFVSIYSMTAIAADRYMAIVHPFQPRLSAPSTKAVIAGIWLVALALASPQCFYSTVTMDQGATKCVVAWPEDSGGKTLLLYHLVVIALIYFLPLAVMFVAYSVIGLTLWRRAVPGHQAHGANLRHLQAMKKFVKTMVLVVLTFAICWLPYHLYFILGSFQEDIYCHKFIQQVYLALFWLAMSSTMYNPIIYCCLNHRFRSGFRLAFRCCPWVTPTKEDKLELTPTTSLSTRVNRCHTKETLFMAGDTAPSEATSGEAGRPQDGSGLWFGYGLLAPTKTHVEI

Rattus norvegicus [12] = test: Maximum unbound fraction in rat at 9 mg/kg, po; format: ADME, organism-based; design: dose 9 mg/kg, route oral; conditions: in vivo
[13] = Tmax in rat plasma at 9 mg/kg, po; format: ADME, organism-based; design: dose 9 mg/kg, route oral
[14] = Oral bioavailability in rat at 9 mg/kg; format: ADME, organism-based; conditions: in vivo
[15] = Plasma protein binding in rat; format: ADME, cell-free; conditions: read-out: PPB (converted)
Rattus norvegicus [16] = test: Reduction of leptin level in high fat diet-fed Sprague-Dawley rat plasma at 30 mg/kg, po qd after 24 days by ELISA; format: functional, organism-based; design: dose 30 mg/kg; method in brief: as §1
Plasma = test: Maximum unbound fraction in rat plasma at 9 mg/kg, po; format: ADME, organism-based; design: dose 9 mg/kg, route oral; conditions: in vivo

SMILES	Ki (Cannabinoid receptor 1 [2])	Ki (Cannabinoid receptor 2)	CLH (Liver microsome)	also measured
COCCOc1ncc(C(=O)N[C@@H]2CCCC[C@H]2O)cc1-c1ccc(Cl)cc1	0.0051 µM	> 10 µM	98 µL/min/mg	Kp [1]: 0.1; EC50 (Cannabinoid receptor 1 [3]): 0.0116 µM; concentration at 240 h [4]: 130 ng/g; Cmax [5]: 1 µg/mL; Cmax [6]: 1.61 µg/mL; Vd [7]: 0.7 L/kg; Activity (Rattus norvegicus [8]): inactive; Activity (Rattus norvegicus [9]): inactive; Kp at 240 h [10]: 0.13; clearance [11]: 1.12 L/h/kg; IC50 (Substance-K receptor): 46 µM; fCmax (Rattus norvegicus [12]): 156 nM; Tmax [13]: 30 min; bioavailability [14]: 84%; fraction unbound [15]: 0.039; Activity (Rattus norvegicus [16]): inactive; Cp(f)max (Plasma): 0.063 µg/mL
Cc1cc(COc2ncc(C(=O)N[C@@H]3CCCC[C@H]3O)cc2-c2ccc(Cl)cc2)on1	0.0106 µM	> 10 µM	151 µL/min/mg	
O=C(N[C@H]1CCCC[C@H]1O)c1cnc(OCC2CC2)c(-c2ccc(Cl)cc2)c1	0.104 µM	> 7 µM	111 µL/min/mg	
O=C(N[C@@H]1CCCC[C@H]1O)c1cnc(OC2CCCC2)c(-c2cc(C(F)(F)F)ccc2Cl)c1			367 µL/min/mg	IC50 (Cannabinoid receptor 1 [2]): 0.395 µM; IC50 (Cannabinoid receptor 2): 2.39 µM
O=C(N[C@@H]1CCCC[C@H]1O)c1cnc(OC2CCCCC2)c(-c2ccc(Cl)cc2)c1	3.03 µM	> 10 µM	662 µL/min/mg	
O=C(N[C@@H]1CCCC[C@@H]1O)c1cnc(OCC2CC2)c(-c2ccc(Cl)cc2)c1	0.186 µM	> 5 µM	163 µL/min/mg	
O=C(N[C@@H]1CCCC[C@H]1O)c1cnc(OC2CCC2)c(-c2ccc(Cl)cc2)c1	0.208 µM	> 10 µM	210 µL/min/mg	
